According to ChEMBL document CHEMBL1212914, “A novel water-soluble gossypol derivative increases chemotherapeutic sensitivity and promotes growth inhibition in colon cancer” (J Med Chem, 2010):
pIC50: −log10 of the molar value. Activity calls are given as the source filed them. No cut-off for these calls is given here.

Assays:
A549 = test: Cytotoxicity against human A549 cells after 72 hrs by MTT assay; type: functional, cell-based; details: A549, 72 h
Method in brief: (§1)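 Compounds dissolved in DMSO; cells seeded at 5 × 10^3 per well and treated after adherence with a range of concentrations for 72 h, with DMSO as negative control. MTT was added for 4 h at 37 °C in the dark, formazan dissolved in DMSO, and absorbance read. IC50 (μM) was calculated as the mean of three independent experiments.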

MDA-MB-435 = test: Cytotoxicity against human MDA-MB-435 cells after 72 hrs by MTT assay; type: functional, cell-based; details: Homo sapiens, MDA-MB-435, 72 h; method in brief: as §1
MCF7 = test: Cytotoxicity against human MCF7 cells after 72 hrs by MTT assay; type: functional, cell-based; details: Homo sapiens, MCF7, 72 h; method in brief: as §1
HCT-116 = test: Cytotoxicity against human HCT116 cells after 72 hrs by MTT assay; type: functional, cell-based; details: Homo sapiens, HCT-116, 72 h; method in brief: as §1
B16-F10 = test: Cytotoxicity against mouse B16F10 cells after 72 hrs by MTT assay; type: functional, cell-based; details: Mus musculus, B16-F10, 72 h; method in brief: as §1
PC-3 = test: Cytotoxicity against human PC3 cells after 72 hrs by MTT assay; type: functional, cell-based; details: Homo sapiens, PC-3, 72 h; method in brief: as §1
4T1 = test: Cytotoxicity against mouse 4T1 cells after 72 hrs by MTT assay; type: functional, cell-based; details: Mus musculus, 4T1, 72 h; method in brief: as §1
CT26 [1] = test: Cytotoxicity against mouse CT26 cells after 72 hrs by MTT assay; type: functional, cell-based; details: Mus musculus, CT26, 72 h; method in brief: as §1
MCF-7 (Homo sapiens) = test: Cytotoxicity against human MCF-7 cells after 72 hrs by MTT assay; details: MCF-7, 72 h
CT26 [2] = test: Induction of apoptosis in mouse CT26 cells assessed as reduction of Bcl-xL protein level at 5 to 10 uM after 24 hrs by immunoblotting; type: functional, cell-based
Method in brief: (§2)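 CT26 cells were exposed to 5 or 10 μM for the indicated times, with DMSO as control. Lysates were run on 10% SDS-PAGE and transferred to nitrocellulose. Blots were probed overnight at 4 °C for Bcl-2 and Bcl-xL, with β-actin as loading control, and detected by HRP chemiluminescence. Experiments were repeated three times.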

CT26 [3] = test: Induction of apoptosis in mouse CT26 cells assessed as reduction of Bcl-2 mRNA level at 10 uM after 24 hrs by RT-PCR analysis; type: functional, cell-based
CT26 [4] = test: Induction of apoptosis in mouse CT26 cells assessed as reduction of Bcl-xL mRNA level at 10 uM after 24 hrs by RT-PCR analysis; type: functional, cell-based
CT26 [5] = test: Induction of apoptosis in mouse CT26 cells assessed as inhibition of Bcl-2-Bax interaction at 20 uM after 24 hrs by immunoprecipitation analysis; type: functional, cell-based
Method in brief: (§3)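 CT26 cells were treated for 24 h, with DMSO as control, then lysed in Triton X-100 buffer for 30 min at 4 °C. Lysates were immunoprecipitated overnight at 4 °C with anti-Bcl-2 or anti-Bcl-xL antibody plus protein A-agarose. Eluates were western-blotted for Bax (Bcl-2 pulldown) or Bim (Bcl-xL pulldown).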

CT26 [6] = test: Induction of apoptosis in mouse CT26 cells assessed as inhibition of Bcl-xL-Bim interaction at 20 uM after 24 hrs by immunoprecipitation analysis; type: functional, cell-based; method in brief: as §3
CT26 [7] = test: Antitumor activity against mouse CT26 cells xenografted in BALB/c mouse assessed as decrease of tumor volume at 10 umol/kg, po for 12 consecutive days; type: functional, organism-based
Method in brief: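 Male BALB/c mice (6-8 weeks) received 5 × 10^5 CT26 cells subcutaneously in the right flank. At 60 mm3, tumor-bearing mice were randomized (n = 4 per group) and dosed by gavage at 10 μmol/kg daily for 12 days in 10% ethanol, with vehicle as control. Tumors were measured every 2 days by caliper; volume = length × width × width × π/6.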

Mus musculus [8] = test: Toxicity in BALB/c mouse assessed as weight loss at 120 umol/kg, po administered daily once for 12 days; type: organism-based; details: in vivo, 288 h
Method in brief: (§4)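 Male BALB/c mice aged 6-8 weeks, n = 6 per group, received 120 μmol/kg by gavage once daily for 12 days in 10% ethanol, with 10% ethanol alone as the control. Survival was followed over time, and mice were weighed at day 12 and then sacrificed. Small intestine was paraffin-embedded, cut into 5 μm sections, H&E-stained and examined by light microscopy. Student's t test was used.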

Mus musculus [9] = test: Toxicity in BALB/c mouse assessed as induction of small intestine damage at 120 umol/kg, po administered daily once for 12 days; type: organism-based; details: in vivo, 288 h; method in brief: as §4
SW-620 = test: Cytotoxicity against human SW620 cells after 72 hrs by MTT assay; type: functional, cell-based; details: Homo sapiens, SW-620, 72 h; method in brief: as §1
[10] = Solubility of the compound in 100 gram of water; type: physicochemical; details: buffer
Method in brief: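 Water solubility was measured at 37 °C as the mass of compound dissolving in 100 g of H2O.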

[11] = Chemical stability of the compound in phosphate buffered saline at pH 7.2 to 7.4 after 30 mins; type: physicochemical; details: buffer, pH 7.2, 0.5 h
Method in brief: (§5)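 The compound was incubated for 30 min in PBS (pH 7.2-7.4) or in human or mouse serum, and the amount remaining was analyzed by HPLC.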

Serum [12] = test: Metabolic stability of the compound in human serum after 30 mins; type: ADME, cell-free; details: 0.5 h; method in brief: as §5
Serum [13] = test: Metabolic stability of the compound in mouse serum after 30 mins; type: ADME, cell-free; details: 0.5 h; method in brief: as §5
CT26 [14] = test: Cytotoxicity against mouse CT26 cells assessed as cell viability at 20 uM after 24 hrs by […]; type: functional; details: CT26, 24 h, read-out: Activity
Method in brief: (§6)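 CT26 cells were seeded at 2 × 10^3 per well and, after adherence, exposed to 2, 5, 10 or 20 μM for up to 120 h. Viability was read with a Cell Titer 96 Aqueous One Solution proliferation kit rather than MTT.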

CT26 [15] = test: Cytotoxicity against mouse CT26 cells assessed as cell viability at 20 uM after 48 hrs […]; type: functional; details: CT26, 48 h, read-out: Activity; method in brief: as §6
CT26 [16] = test: Cytotoxicity against mouse CT26 cells assessed as complete cell death at 20 uM after 72 hrs by […]; type: functional, cell-based; method in brief: as §6
CT26 [17] = test: Cytotoxicity against mouse CT26 cells at 5 to 10 uM after 24 hrs by […]; type: functional, cell-based; method in brief: as §6
CT26 [18] = test: Cytotoxicity against mouse CT26 cells assessed as cell viability at 2 uM after 120 hrs by […]; type: functional; details: CT26, 120 h, read-out: Activity; method in brief: as §6
CT26 [19] = test: Cytotoxicity against mouse CT26 cells at 2 to 20 uM by […]; type: functional, cell-based; details: TDE = time-dependent effect; method in brief: as §6
CT26 [20] = test: Induction of apoptosis in mouse CT26 cells at 5 to 10 uM by TUNEL assay; type: functional, cell-based; details: TDE = time-dependent effect
Method in brief: (§7)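 After treatment at various concentrations and times, CT26 cells were PBS-washed and fixed in 4% paraformaldehyde for 1 h at room temperature. They were permeabilized for 2 min on ice, then incubated with TUNEL reaction mixture for 1 h at 37 °C in the dark and counterstained with DAPI. TUNEL-positive cells were counted by fluorescence microscopy in five random fields and averaged; DMSO served as control.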

CT26 [21] = test: Induction of apoptosis in mouse CT26 cells after 24 to 72 hrs by TUNEL assay; type: functional, cell-based; method in brief: as §7
CT26 [22] = test: Induction of apoptosis in mouse CT26 cells assessed as reduction of Bcl-2 protein level at 5 to 10 uM after 24 hrs by immunoblotting; type: functional, cell-based; method in brief: as §2

Work on `CO[C@@H](c1ccc([N+](=O)[O-])cc1)[C@H](CO)/N=C/c1c(O)c(O)c(C(C)C)c2cc(C)c(-c3c(C)cc4c(C(C)C)c(O)c(O)c(/C=N/[C@@H](CO)[C@@H](OC)c5ccc([N+](=O)[O-])cc5)c4c3O)c(O)c12` yielded a pIC50 (A549) of less than 4.40, a pIC50 (MDA-MB-435) of less than 4.40 and a pIC50 (MCF7) of less than 4.40. For the same compound, the pIC50 (HCT-116) was 4.75, the pIC50 (B16-F10) was less than 4.40 and the pIC50 (PC-3) was less than 4.40. For the same compound, the pIC50 (4T1) was less than 4.40, the pIC50 (CT26 [1]) was less than 4.40 and the pIC50 (MCF-7 (Homo sapiens)) was less than 4.40.

With `COC(=O)C(/N=C/c1c(O)c(O)c(C(C)C)c2cc(C)c(-c3c(C)cc4c(C(C)C)c(O)c(O)c(/C=N/C(C(=O)OC)c5c[nH]c6ccccc56)c4c3O)c(O)c12)c1c[nH]c2ccccc12` (configuration not stated) the pIC50 (A549) was less than 4.40, the pIC50 (MDA-MB-435) was less than 4.40 and the pIC50 (MCF7) was less than 4.40. The pIC50 (HCT-116) was less than 4.40, the pIC50 (B16-F10) was less than 4.40 and the pIC50 (PC-3) was less than 4.40. For the same compound, the pIC50 (4T1) was less than 4.40, the pIC50 (CT26 [1]) was less than 4.40 and the pIC50 (MCF-7 (Homo sapiens)) was less than 4.40.

With `CC1=C(C2=C(C)C(=O)c3c(c(/C=N/[C@@H]4C(=O)N5[C@@H]4SC(C)(C)[C@@H]5C(=O)[O-])c(O)c(O)c3C(C)C)C2=O)C(=O)c2c(/C=N/[C@@H]3C(=O)N4[C@@H]3SC(C)(C)[C@@H]4C(=O)[O-])c(O)c(O)c(C(C)C)c2C1=O.[Na+].[Na+]` the Activity (CT26 [2]) was “Active”, the Activity (CT26 [3]) was “inactive” and the Activity (CT26 [4]) was “inactive”. The Activity (CT26 [5]) was “Active”, the Activity (CT26 [6]) was “Active” and the Activity (CT26 [7]) was “Active”. For the same compound, the Activity (Mus musculus [8]) was “Non-toxic”, the Activity (Mus musculus [9]) was “Non-toxic” and the pIC50 (A549) was 5.06. The pIC50 (MDA-MB-435) was less than 4.40, the pIC50 (MCF7) was 4.54 and the pIC50 (SW-620) was 5.18. For the same compound, the pIC50 (HCT-116) was 4.76, the pIC50 (B16-F10) was 4.96 and the pIC50 (PC-3) was 4.53. The pIC50 (4T1) was 4.55, the pIC50 (CT26 [1]) was 5.18 and the solubility [10] was 9.25 g. For the same compound, the Stability [11] was “Stable”, the Stability (Serum [12]) was “Stable” and the Stability (Serum [13]) was “Stable”. The viability at 20 µM (CT26 [14]) was 80%, the viability at 20 µM (CT26 [15]) was 60% and the Activity (CT26 [16]) was “Active”. For the same compound, the Activity (CT26 [17]) was “Active”, the viability at 2 µM (CT26 [18]) was greater than 90% and the Activity (CT26 [19]) was “tde”. For the same compound, the Activity (CT26 [20]) was “tde”, the Activity (CT26 [21]) was “Dose-dependent effect” and the Activity (CT26 [22]) was “Active”.

In the case of `CCC(C)[C@H](/N=C/c1c(O)c(O)c(C(C)C)c2cc(C)c(-c3c(C)cc4c(C(C)C)c(O)c(O)c(/C=N/[C@H](C(=O)O)C(C)CC)c4c3O)c(O)c12)C(=O)O` (some centres not stated), the pIC50 (A549) was 4.83, the pIC50 (MDA-MB-435) was less than 4.40 and the pIC50 (MCF7) was 4.55. For the same compound, the pIC50 (SW-620) was 4.65, the pIC50 (HCT-116) was 4.46 and the pIC50 (B16-F10) was 4.70. For the same compound, the pIC50 (PC-3) was less than 4.40, the pIC50 (4T1) was less than 4.40 and the pIC50 (CT26 [1]) was 4.73.
